Columns and labels:
[1] = species on record: Oryctolagus cuniculus; assay: In vitro intrinsic activity was determined against rabbit aorta and expressed as factor F at t1/2; format: functional
[2] = species on record: Oryctolagus cuniculus; assay: In vitro intrinsic activity was determined against rabbit aorta and percent increase in blood pressure was reported; format: functional
[3] = species on record: Oryctolagus cuniculus; assay: In vitro intrinsic activity was determined against rabbit aorta and expressed as factor F at t3/4; format: functional
[4] = test system: Rattus norvegicus; assay: In vivo intrinsic activity was determined against rat aorta and percent increase in blood pressure was reported; format: functional
Summary of the method: (§1)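 Male Wistar rats (~250 g) are anesthetized with urethane 1.4 g/kg sc, with jugular vein and carotid artery cannulated. Peptides are diluted in 0.9% saline from 1 mg/mL aqueous stocks and injected intravenously. Arterial blood pressure is recorded through the carotid cannula with a pressure transducer.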

[5] = test system: Rattus norvegicus; assay: In vivo intrinsic activity against rat aorta and value was reported as factor between the hypertensin and the compound; format: functional; summary of the method: as §1
[6] = species on record: Oryctolagus cuniculus; assay: In vitro intrinsic activity was determined against rabbit aorta and time taken to ralax maximally contracted tissue to 25% was reported; format: functional; design: unit not given beside the values
Summary of the method: (§2)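 Aortic strips are held in an aerated (95% O2/5% CO2) bath under 2.0 g tension after a 60–90 min equilibration. At maximal agonist contraction, unbound peptide is removed by several washes and the time for tension to fall back toward the pre-contraction level is recorded. Peptides are diluted in 0.9% saline from 1 mg/mL aqueous stocks immediately before use.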

[7] = species on record: Oryctolagus cuniculus; assay: In vitro intrinsic activity against rabbit aorta and value was reported as factor between the hypertensin and the compound; format: functional
Summary of the method: (§3)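 Isolated aortic tissue in a bath aerated with 95% O2/5% CO2 under 2.0 g initial tension, readjusted during a 60–90 min equilibration with bath fluid changed every 10–15 min. Concentrations are final bath concentrations. Peptides are kept as 1 mg/mL stocks in distilled water at -20 °C for up to 14 days and diluted in 0.9% saline just before use.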

[8] = species on record: Oryctolagus cuniculus; assay: In vitro intrinsic activity was determined against rabbit aorta and expressed as alpha E; format: functional; summary of the method: as §3
[9] = species on record: Oryctolagus cuniculus; assay: In vitro intrinsic activity was determined against rabbit aorta and expressed as negative logarithm of half maximal dose; summary of the method: as §3
[10] = species on record: Oryctolagus cuniculus; assay: In vitro intrinsic activity was determined against rabbit aorta and time taken to ralax maximally contracted tissue to 50% was reported; format: functional; summary of the method: as §2

Compound	F1/2 [1]	Increase in blood pressure [2]	F3/4 [3]	Increase in blood pressure [4]	Activity Factor [5]	T3/4 [6]	Activity [7]	Alpha E [8]	pD2 [9]	T1/2 [10]
CC[C@H](C)[C@H](NC(=O)[C@H](Cc1ccc(O)cc1)NC(=O)[C@@H](NC(=O)[C@H](CCCN=C(N)N)NC(=O)[C@@H](N)CC(=O)N(C(C)C)C(C)C)C(C)C)C(=O)N[C@@H](Cc1c[nH]cn1)C(=O)N1CCC[C@H]1C(=O)N[C@@H](Cc1ccccc1)C(=O)O [listing 1 of 2 here]	2.9	9%	4.2	7%	14.3	36.7	11	1	–	–
CC[C@H](C)[C@H](NC(=O)[C@H](Cc1ccc(O)cc1)NC(=O)[C@@H](NC(=O)[C@H](CCCN=C(N)N)NC(=O)[C@@H](N)CC(=O)N(C)C)C(C)C)C(=O)N[C@@H](Cc1c[nH]cn1)C(=O)N1CCC[C@H]1C(=O)N[C@@H](Cc1ccccc1)C(=O)O [listing 1 of 2 here]	1.3	46%	2.3	30%	3.3	20	2.2	1	–	–
H-NRVYIHPF-OH	1	100%	1	100%	1	8.7	1	1	7.73	5
CC[C@H](C)[C@H](NC(=O)[C@H](Cc1ccc(O)cc1)NC(=O)[C@@H](NC(=O)[C@H](CCCN=C(N)N)NC(=O)[C@@H](N)CC(=O)N(C)C)C(C)C)C(=O)N[C@@H](Cc1c[nH]cn1)C(=O)N1CCC[C@H]1C(=O)N[C@@H](Cc1ccccc1)C(=O)O [listing 2 of 2 here]	–	–	–	–	–	–	–	–	7.39	–
CCCN(CCC)C(=O)C[C@H](N)C(=O)N[C@@H](CCCN=C(N)N)C(=O)N[C@H](C(=O)N[C@@H](Cc1ccc(O)cc1)C(=O)N[C@H](C(=O)N[C@@H](Cc1c[nH]cn1)C(=O)N1CCC[C@@H]1C(=O)N[C@@H](Cc1ccccc1)C(=O)O)[C@@H](C)CC)C(C)C	–	–	–	–	–	–	–	–	–	18.7
CC[C@H](C)[C@H](NC(=O)[C@H](Cc1ccc(O)cc1)NC(=O)[C@@H](NC(=O)[C@H](CCCN=C(N)N)NC(=O)[C@@H](N)CC(=O)N(C(C)C)C(C)C)C(C)C)C(=O)N[C@@H](Cc1c[nH]cn1)C(=O)N1CCC[C@@H]1C(=O)N[C@@H](Cc1ccccc1)C(=O)O	–	–	–	–	–	–	–	–	–	14.3
CC[C@H](C)[C@H](NC(=O)[C@H](Cc1ccc(O)cc1)NC(=O)[C@@H](NC(=O)[C@H](CCCN=C(N)N)NC(=O)[C@@H](N)CC(=O)N(C(C)C)C(C)C)C(C)C)C(=O)N[C@@H](Cc1c[nH]cn1)C(=O)N1CCC[C@H]1C(=O)N[C@@H](Cc1ccccc1)C(=O)O [listing 2 of 2 here]	–	–	–	–	–	–	–	–	6.69	–
CCCN(CCC)C(=O)C[C@H](N)C(=O)N[C@@H](CCCN=C(N)N)C(=O)N[C@H](C(=O)N[C@@H](Cc1ccc(O)cc1)C(=O)N[C@H](C(=O)N[C@@H](Cc1c[nH]cn1)C(=O)N1CCC[C@H]1C(=O)N[C@@H](Cc1ccccc1)C(=O)O)[C@@H](C)CC)C(C)C [listing 1 of 2 here]	3.7	16%	5.1	9%	11.1	44	6.3	1	–	–
CCCN(CCC)C(=O)C[C@H](N)C(=O)N[C@@H](CCCN=C(N)N)C(=O)N[C@H](C(=O)N[C@@H](Cc1ccc(O)cc1)C(=O)N[C@H](C(=O)N[C@@H](Cc1c[nH]cn1)C(=O)N1CCC[C@H]1C(=O)N[C@@H](Cc1ccccc1)C(=O)O)[C@@H](C)CC)C(C)C [listing 2 of 2 here]	–	–	–	–	–	–	–	–	6.93	–
CC[C@H](C)[C@H](NC(=O)[C@H](Cc1ccc(O)cc1)NC(=O)[C@@H](NC(=O)[C@H](CCCN=C(N)N)NC(=O)[C@@H](N)CC(=O)N(C)C)C(C)C)C(=O)N[C@@H](Cc1c[nH]cn1)C(=O)N1CCC[C@@H]1C(=O)N[C@@H](Cc1ccccc1)C(=O)O	–	–	–	–	–	–	–	–	–	6.7

Source: ChEMBL document CHEMBL1121786, “Studies on position 1 of angiotensin II: effects on affinity and duration of action from alkyl amide substitution” (J Med Chem, 1981)
